Compound activity: PubChem BioAssay, several laboratories
TNF necrop inh: inhibitors of TNF-alpha triggered necroptosis, primary screen, cell-based, Jurkat FADD-/-, single concentration. Jurkat FADD-/- TNF necroptosis rescue, ATP luminescence, 24 h; 0 = TNF only, 100 = no-TNF cells. activation (protection from cell death), % at 10 µM. actives 0.068% (n = 220,000);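 active = activation, meaning protection from cell death, of at least 50% relative to plate controls; inactive = activation below 50%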;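 also: necroptosis triggered by 40 ng/mL TNF-alpha added together with compound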
MDM2 E3 inh: MDM2-luciferase reporter signal enhancers, primary screen, MDM2 E3 ligase inhibitor project, cell-based, luminescence, 1536-well; E3 ubiquitin-protein ligase Mdm2 (Homo sapiens), Q00987; cell-based MDM2 ubiquitination luciferase reporter, 2 h; 0 = plate control, 100 = twice control, blank-subtracted; signal enhancement, % at 5 µM; actives 0.11% (n = 210,000);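 active = signal enhancement of 30% or more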;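 also: luminescence tracks abundance of the self-degrading MDM2-luciferase fusion protein; higher signal means inhibition of MDM2 E3 ligase activity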
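System: stable MDM2–luciferase fusion reporter cells / Input: 2000 cells seeded into each well / Schedule: 4 h settle plus 2 h compound, 37 °C / Compound: single-point 5 µM / Buffer or medium: cells held in DMEM / Benchmarks: control and blank well means / Evaluation: percent signal gain over controls, blank-subtracted / Measured by: luciferase luminescence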
zVAD death inh: inhibitors of zVAD-triggered necroptosis, primary screen, L929 cells; L929 zVAD necroptosis rescue, ATP luminescence, 24 h; with zVAD 60 µM; viability rescue, % at 10 µM; actives 0.38% (n = 220,000); AID 1377, 2008;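 active = activation, scaled between plate controls, above about 75%, limit read from the data; inactive = activation under that limit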;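 also: 0% = zVAD with DMSO and 100% = DMSO alone without zVAD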
Wee1 degr inh: Wee1 degradation inhibitors, primary screen, cell-based, HeLa, Wee1K328M-luciferase, luminescence; Wee1-like protein kinase (Homo sapiens), P30291; HeLa Luc-Wee1K328M stability; 100% = proteasome inhibitor MG132 effect; reporter increase, % at 5 µM; actives 1.2% (n = 220,000); AID 1321, 2008;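 active = activation above the mean of all tested compounds plus 3 SD, set per screening run, cut at about 8.8% in these data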;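 also: cells exposed to compound for 20 h before luminescence read; 0% = DMSO alone and 100% = MG132 at 30 µM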
Target sequence (P30291 whole entry K328M): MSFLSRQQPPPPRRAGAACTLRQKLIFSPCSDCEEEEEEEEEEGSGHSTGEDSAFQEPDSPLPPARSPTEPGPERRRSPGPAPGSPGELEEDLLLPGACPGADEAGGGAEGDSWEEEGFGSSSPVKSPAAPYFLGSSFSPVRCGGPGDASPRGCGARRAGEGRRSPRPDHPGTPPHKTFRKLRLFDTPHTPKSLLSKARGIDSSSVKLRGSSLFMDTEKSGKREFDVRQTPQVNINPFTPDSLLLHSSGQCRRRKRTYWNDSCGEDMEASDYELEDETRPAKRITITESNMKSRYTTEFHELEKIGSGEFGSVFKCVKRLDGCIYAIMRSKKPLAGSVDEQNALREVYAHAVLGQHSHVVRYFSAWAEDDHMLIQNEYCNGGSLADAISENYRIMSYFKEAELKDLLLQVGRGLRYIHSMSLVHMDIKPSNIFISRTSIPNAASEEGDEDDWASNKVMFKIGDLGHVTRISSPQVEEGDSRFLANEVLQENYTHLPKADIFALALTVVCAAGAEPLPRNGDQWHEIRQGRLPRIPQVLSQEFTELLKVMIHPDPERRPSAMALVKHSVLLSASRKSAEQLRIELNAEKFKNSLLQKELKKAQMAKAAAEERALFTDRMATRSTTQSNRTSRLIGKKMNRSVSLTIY
Pf gametocyte: late stage P. falciparum gametocyte viability inhibitors, primary screen, ATP luminescence, HTS | P. falciparum stage V gametocytes, 24 h | actives 0.065% (n = 150,000) | inhibition, % at 10.9 µM | AID 743093, 2013;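 active = inhibition above the mean plus 3 SD of compounds within the control limits, set per campaign, cut at about 38% in these data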;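 also: 0% = DMSO wells and 100% = medium only without gametocytes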
zVAD necrop conf: inhibitors of zVAD-triggered necroptosis in L929, confirmation, L929 cells, duplicate runs; activation (protection from necroptosis), % at 10 µM; shares compounds with zVAD death inh; L929 zVAD-induced necroptosis rescue, ATP luminescence, 24 h; actives 16% (n = 760); AID 463117, 2010;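 active = mean protection from necroptosis of at least 50% over duplicate tests; inactive = mean protection below 50%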;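 also: 0% = cells with zVAD alone and 100% = vehicle cells without zVAD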
* marks the source's active call; other numbers are inactive results; x = not tested or not shown. Rows were chosen to be rich in hits. Some 1.6% of all compounds tested hit in one or more screens of this group.

SMILES | TNF necrop inh | MDM2 E3 inh | zVAD death inh | Wee1 degr inh | Pf gametocyte | zVAD necrop conf
Oc1ccccc1N=Cc1c(O)ccc2oc3c(c12)CCCC3 | -22 | -7 | 75* | -3 | -3 | 2
Cc1nc2cc(NC(=O)NCc3ccc4c(c3)OCO4)ccc2o1 | -1 | 14 | 0 | -2 | x | x
Cc1cccc(N(C)C(=O)c2coc(=O)c3ccccc23)c1 | -1 | -6 | -1 | 5 | x | x
CCN(CC)CCNC(=O)c1cc2c(=O)n(C)c3ccccc3c2n1C | 5 | -11 | 77* | -2 | x | 20
COc1cc(-c2cc(=O)c3c(O)c(OC)c(OC)cc3o2)cc(OC)c1O | -16 | -24 | 77* | x | x | 10
O=C(Nc1ccccc1)N1N=CCC1c1ccccc1 (centres undefined) | 95* | -12 | 85* | -4 | x | 48
Cc1cc(C(=O)Cn2nc(C(=O)O)c3ccccc3c2=O)c(C)n1-c1ccccc1 | -1 | -29 | 1 | 0 | -5 | x
COc1cccc(NC(=O)NC(C)C2CC3CCC2C3)c1 (centres undefined) | 1 | -12 | 75* | 0 | -9 | 30
CC1=C(C(=O)OCc2ccccc2)C(c2cccc3ccccc23)NC(=O)N1CCCC(=O)O (centres undefined) | x | x | x | x | -7 | x
Cc1cccc2[nH]c(-c3ccc(NC(=O)c4ccco4)cc3)nc12 | 0 | -2 | 84* | 2 | -12 | 2
C/C(=N\NC(=O)c1ccc(NS(=O)(=O)c2cccs2)cc1)c1ccc(C(C)(C)C)cc1 | 7 | -7 | 82* | -2 | 3 | 6
COc1ccc(-c2nc(N3CCOCC3)nc3n[nH]c(N)c23)cc1 | -6 | -18 | 75* | -3 | x | 43
Cc1ccc(NC(=O)CSc2nnnn2-c2ccc3c(c2)OCO3)cc1C | 5 | -11 | 79* | -1 | 9 | 74*
COc1cc(OC)c(C2=NOC(C(=O)N3CCN(C(=O)c4ccco4)CC3)C2)cc1Cl (centres undefined) | 1 | -2 | 83* | -2 | 4 | 1
Cc1noc(C)c1COc1ccc(CC(=O)NC2CCCCCC2)cc1 | 2 | -12 | 23 | -3 | -6 | x
CCCC[n+]1ccn(-c2nc3ccccc3nc2[N-]S(=O)(=O)c2ccc(Br)cc2)c1 | 0 | -16 | 1 | 0 | 3 | x
O=[N+]([O-])c1cccc(-c2nnc(C3CC3)o2)c1 | 2 | -6 | 1 | -2 | -6 | x
COc1ccc(-n2nnc3c(SCC(=O)c4ccccc4)ncnc32)cc1 | 12 | -20 | 0 | -1 | x | x
NCCCC(=O)O | 3 | x | 0 | -1 | x | x
CN(C)S(=O)(=O)c1ccc(NC(=O)c2cc3ccccc3o2)cc1 | -1 | -13 | 92* | 5 | -8 | 4
O=C(Nc1ccc2nc(-c3ccccc3)[nH]c2c1)c1ccco1 | 0 | 3 | 15 | 3 | 15 | x
COc1ccc(C)cc1NC(=O)C(OC(=O)CNC(=O)c1ccc(Br)cc1)c1ccccc1 (centres undefined) | 0 | 5 | 0 | -2 | -23 | x
Cc1ccc(NC(=O)C(OC(=O)c2ccc(C=O)cc2)c2ccccc2)cc1Cl (centres undefined) | 3 | -19 | 83* | 0 | x | 19
Cc1nc2c(ccc3nc(NC(=O)C4CC4)sc32)s1 | 1 | -29 | 80* | 3 | -16 | 18
CN1CCN(CCNC(=O)c2cc3c(=O)n(C)c4ccccc4c3n2C)CC1 | 4 | -10 | 78* | 0 | x | 28
SMILES | TNF necrop inh | MDM2 E3 inh | zVAD death inh | Wee1 degr inh | Pf gametocyte | zVAD necrop conf
S=C(NCCc1ccc(Cl)cc1)NC1CC1 | 0 | 5 | 92* | 0 | -18 | 6
Cc1cc(C)c(/C([O-])=C(/C(=S)Nc2ccc(SC(F)F)cc2)[n+]2ccccc2)cc1C | 0 | -9 | 1 | -2 | 13 | x
O=c1c2ccccc2[nH]c2ccccc12 | -3 | -1 | 6 | 4 | x | x
c1ccc(-n2cnc3cc(NCc4ccccn4)ccc32)cc1 | -1 | -25 | 76* | -2 | -15 | 63*
CCN(CC)c1ccc(/C=N/NC(=O)c2ccc([N+](=O)[O-])cc2)cc1 | 1 | -4 | 19 | 2 | -18 | x
O=C(Nc1ccc(F)cc1)Nc1ccccc1F | 0 | -16 | 1 | 0 | 2 | x
COc1cccc(NC(=S)N2CCN(C/C=C/c3ccccc3)CC2)c1 | -8 | -2 | 0 | 0 | 35 | x
CCOc1cc(/C=N/NC(=O)c2cc(C3CC3)[nH]n2)ccc1O | 9 | -5 | 91* | 1 | -30 | 7
O=C(Nc1ccc(Cl)c(Cl)c1)N1N=CCC1c1ccccc1 (centres undefined) | 97* | -11 | 79* | -4 | -8 | 11
N#CC1=C(N)N(c2ccccc2)C(=O)C1 | 0 | -7 | 0 | 1 | 2 | x
Cc1cc(C(=O)NNC(=S)NCc2ccccc2)cs1 | 0 | -10 | 1 | 1 | -3 | x
O=C(C1=NN[C@@H]2C(=O)N(c3cccc(F)c3)C(=O)[C@H]12)c1ccc2ccccc2n1 | 0 | -17 | -1 | 5 | -3 | x
C/C(=N/NS(=O)(=O)c1ccc(Cl)cc1)c1cccc(O)c1 | 2 | -1 | 0 | -2 | 5 | x
CCN=C(NCC)SC1CC(=O)N(c2ccccc2)C1=O (centres undefined) | 0 | -10 | 0 | -1 | 14 | x
O=C(OCn1ncc(Cl)c(Cl)c1=O)c1ccccc1Cl | 9 | 0 | 102* | 2 | 5 | 64*
CNc1ncc(C(=O)c2ccc(Br)cc2)s1 | 6 | -8 | 83* | 3 | 6 | 1
Cn1nc(N)c2c(-c3ccccc3)c(C#N)c(N)nc21 | 3 | -6 | 6 | 3 | x | x
CN(CC1CCCO1)S(=O)(=O)c1ccc(C(=O)Nc2nccs2)cc1 (centres undefined) | 61* | 0 | 87* | -2 | -4 | 103*
COc1ccccc1N1CCN(Cc2cn[nH]c2-c2ccc(F)cc2)CC1 | 6 | -9 | 0 | 1 | 9 | x
FC(F)(F)c1cnc2c(-c3ccccc3)n[nH]c2c1 | 4 | -14 | 77* | 1 | 1 | 17
Cc1c(C(=O)NCC2COc3ccccc3O2)oc2ccc(S(=O)(=O)N3CC(C)CC(C)C3)cc12 (centres undefined) | -2 | -4 | 2 | 2 | x | x
CC(=O)NC1CSCC1OC(C)=O (centres undefined) | 1 | -29 | 0 | -1 | x | x
Cc1nc2ccccc2nc(=O)c1NNc1ccccc1 | 5 | x | 76* | 3 | 4 | 3
